The term Ki denotes the dissociation constant of the complex between target and ligand, obtained from inhibition or displacement. By Kd is commonly meant the free concentration of one partner at which half of the binding sites on the other are occupied at equilibrium, for simple one-to-one binding. Broadly, the Km is the substrate concentration at which the rate is half of its maximum.

The target in series [1] is T1, CYP2E1 (Homo sapiens, UniProt P05181). As to the kind of experiment: Extended CYP2E1-pNP inhibition profiling. In kind it is biochemical. The note with it: additive up to 50 µmol/L.
Target sequence in this assay (P05181 whole entry): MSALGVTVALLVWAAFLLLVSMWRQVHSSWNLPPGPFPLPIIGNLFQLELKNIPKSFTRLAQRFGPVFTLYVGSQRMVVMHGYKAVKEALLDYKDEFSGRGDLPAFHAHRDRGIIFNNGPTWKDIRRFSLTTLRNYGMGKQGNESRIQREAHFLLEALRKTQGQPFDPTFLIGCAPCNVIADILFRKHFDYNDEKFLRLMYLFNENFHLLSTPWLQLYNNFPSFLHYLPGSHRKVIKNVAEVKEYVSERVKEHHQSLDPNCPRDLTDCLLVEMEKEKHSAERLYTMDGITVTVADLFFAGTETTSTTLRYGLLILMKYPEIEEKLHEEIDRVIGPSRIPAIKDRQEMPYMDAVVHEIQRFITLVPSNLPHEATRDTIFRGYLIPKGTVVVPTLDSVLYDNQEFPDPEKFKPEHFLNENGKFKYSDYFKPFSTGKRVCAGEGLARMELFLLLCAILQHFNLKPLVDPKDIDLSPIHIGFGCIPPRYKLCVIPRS
Target sequence in this assay (P16435 2-677 partner): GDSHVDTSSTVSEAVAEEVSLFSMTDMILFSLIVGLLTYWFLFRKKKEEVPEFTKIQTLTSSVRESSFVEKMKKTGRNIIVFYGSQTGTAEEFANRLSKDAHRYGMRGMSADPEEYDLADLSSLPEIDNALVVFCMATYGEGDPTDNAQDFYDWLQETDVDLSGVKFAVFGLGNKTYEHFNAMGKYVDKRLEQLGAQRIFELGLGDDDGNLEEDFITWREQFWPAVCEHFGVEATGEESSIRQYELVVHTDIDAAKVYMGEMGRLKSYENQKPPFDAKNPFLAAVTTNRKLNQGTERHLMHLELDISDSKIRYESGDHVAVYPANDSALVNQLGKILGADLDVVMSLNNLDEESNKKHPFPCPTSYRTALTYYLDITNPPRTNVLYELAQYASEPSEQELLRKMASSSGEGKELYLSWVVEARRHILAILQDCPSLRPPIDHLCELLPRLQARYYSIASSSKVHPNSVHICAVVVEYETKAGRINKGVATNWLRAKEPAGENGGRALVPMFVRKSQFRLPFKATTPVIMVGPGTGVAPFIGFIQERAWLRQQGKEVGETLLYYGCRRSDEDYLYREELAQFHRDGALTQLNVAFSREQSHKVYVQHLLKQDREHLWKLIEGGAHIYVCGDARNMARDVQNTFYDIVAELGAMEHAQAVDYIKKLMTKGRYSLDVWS
Target sequence in this assay (P00167 2-134 partner): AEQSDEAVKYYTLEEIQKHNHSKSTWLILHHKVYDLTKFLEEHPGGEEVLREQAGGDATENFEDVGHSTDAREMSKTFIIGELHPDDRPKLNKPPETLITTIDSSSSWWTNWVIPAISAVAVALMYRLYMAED
For series [2], the system named is Escherichia coli DH5α. The series can be described thus: Growth of E coli DH5α transformed with pBTR1. The series is classed as cell-based. The note with it: 4 hours, control = 100.
The subject of series [3] is E coli DH5α. As to the kind of experiment: Growth. The series is classed as cell-based, Escherichia coli.
Series [4] concerns Escherichia coli DH5α. The note with it: 6 hours, control = 100.
Series [5] has as its system B megaterium MTCC 428. As to the kind of experiment: Growth. In kind it is cell-based, Bacillus megaterium.
The target in series [6] is T1, CYP2E1. The series can be described thus: CYP2E1 baculosome pNP hydroxylation. The note with it: for Effect on pNC formation: earlier time (10 minutes). The series is classed as biochemical.
Target sequence in this assay (P05181 whole entry): as the sequence (P05181 whole entry) above
For series [7], the target named is T1, CYP2E1. As to the kind of experiment: Simulation of hydroxylating activities of CYP2E1 with DROS. The series is classed as biochemical. The note with it: after 10 minutes; for Concentration of hydroxylated product, Control, Cyt b 5 + pNP: Cyt b5, without CYP2E1; for Concentration of hydroxylated product, CYP2E1, pNP: pNP 25 µmol/L, with CYP2E1; for Concentration of hydroxylated product, CYP2E1, Cyt b 5 + pNP: with CYP2E1 and Cyt b5; for Concentration of hydroxylated product, Control, pNP: without CYP2E1. The gist of the method: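 Reconstituted hydroxylation with diffusible oxygen species used initial pNP 25 µmol/L, DLPC 20 µmol/L and CYP2E1 100 nmol/L (omitted in controls). When present: NADPH 200 µmol/L, CPR 200 nmol/L, Cyt b5 200 nmol/L, H2O2 32 µmol/L, or KO2 ≤16 µmol/L. KO2 was added from a DMSO/15-crown ether substock, giving ~1% DMSO/crown ether in the reaction. Hydroxylated product (nmol/L) was measured after 10 min.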
Target sequence in this assay (P05181 whole entry): as above
Target sequence in this assay (P16435 2-677 partner): as the sequence (P16435 2-677 partner) above
Target sequence in this assay (P00167 2-134 partner): as the sequence (P00167 2-134 partner) above

Series [8] relates to CYP2E1. The note with it: enzyme taken at 0.1 µmol/L; cited from earlier work.

Where two headings read alike, the source gives them in different places. Marks after values point to notes of the source that are not given here.

In the case of `Cn1c(=O)[nH]c(=O)c2[nH]cnc21` [3-Methylxanthine (MetXan), 3-Methylxanthine], the “Effect on pNP reactions” value in series [1] is listed as “did not significantly perturb/inhibit”.
On to `Nc1nc[nH]n1` [Amitrol, amitrol], for which the Relative growth density in series [2] (amitrol 10^−3 M, + IPTG) is 60 (9); in series [2] (amitrol 10^−3 M, − IPTG), 94 (4); in series [2] (amitrol 10^−6 M, + IPTG) it was 70 (6); in series [2] (amitrol 10^−6 M, − IPTG), 103 (10); in series [2] (amitrol 10^−9 M, + IPTG), 63 (5); in series [2] (amitrol 10^−9 M, − IPTG), 103 (3). In addition, the Relative growth density in series [2] (amitrol 10^−12 M, + IPTG) is listed as 51 (4); in series [2] (amitrol 10^−12 M, − IPTG), 50 (2).
Turning to `[N-]=[N+]=[N-]` [Azide, azide], the Effect on growth entry is “much less harsh” in series [3] (azide at mmol/L ranges, compared with B megaterium); “inhibitory” in series [3] (nmol/L concentration of azide); “no inhibition whatsoever” in series [3] (µmol/L concentration of azide); “did not impact” in series [5] (azide 10^−6 to 10^−12 M); “very effective in curbing the growth” in series [5] (azide at mmol/L ranges). In addition, the Relative growth density is 24 (3) in series [4] (azide 10^−3 M, + IPTG); 12 (5) in series [4] (azide 10^−3 M, − IPTG); 79 (5) in series [4] (azide 10^−6 M, + IPTG); 97 (7) in series [4] (azide 10^−6 M, − IPTG); 29 (6) in series [4] (azide 10^−9 M, + IPTG); 41 (6) in series [4] (azide 10^−9 M, − IPTG). Moreover, the Relative growth density is recorded as 32 (3) in series [4] (azide 10^−12 M, + IPTG) and 107 (8) in series [4] (azide 10^−12 M, − IPTG).
Turning to `CCc1oc2ccccc2c1C(=O)c1ccc(O)cc1` [Bzr, benzarone], the Ki in series [6] (Ki Competitive, Cheng-Prusoff from IC50, KM 14 µmol/L) is 8.7 µM; in series [6] (Ki Noncompetitive, calculated from IC50 (website)), 71 µM. Moreover, the “Ki Uncompetitive” value in series [6] (calculated from IC50 (website)) is 62.3 µM. The “Inhibition at 10 nmol/L compared to 1 µmol/L” value in series [6] (initial sampling time) is given as “greater extent of inhibition”.
Take `N[C@@H](Cc1cc(I)c(O)c(I)c1)C(=O)O` [DIT, diiodotyrosine]: the “Effect on pNC formation” value is “enhanced reactions” in series [6] (10 nmol/L additive) and “inhibited pNC formation” in series [6] (high/higher additive concentrations).
With `OO` [H2O2], in series [7], the “Concentration of hydroxylated product, Control, Cyt b 5 + pNP” value is “Nil”; the “Concentration of hydroxylated product, CYP2E1, pNP” value is under 10 nmol/L; the “Concentration of hydroxylated product, CYP2E1, Cyt b 5 + pNP” value is reported as “∼74 nmol/L”; the “Concentration of hydroxylated product, Control, pNP” value is reported as “Nil”.
For the compound `CCc1oc2ccccc2c1C(=O)c1ccc(OC)cc1` [MeOBzr, methoxybenzarone], the “Ki Uncompetitive” value in series [6] (calculated from IC50 (website)) is 100.9 µM. Moreover, the Ki in series [6] (read-out: Ki Competitive, Cheng-Prusoff from IC50, KM 14 µmol/L) is 14.1 µM; in series [6] (read-out: Ki Noncompetitive, calculated from IC50 (website)), 115 µM.
Turning to `[O]O` [O2 ^˙−], in series [7], the “Concentration of hydroxylated product, Control, Cyt b 5 + pNP” value was “∼70^b nmol/L”; the “Concentration of hydroxylated product, CYP2E1, pNP” value is reported as “∼104^b nmol/L”; the “Concentration of hydroxylated product, CYP2E1, Cyt b 5 + pNP” value was “∼499^b nmol/L”; the “Concentration of hydroxylated product, Control, pNP” value is “∼88^b nmol/L”.
As to `c1ccc2[nH]ncc2c1` [indazole], the Kd in series [8] was 0.005 µM.
With `O=[N+]([O-])c1ccc(O)cc1` [pNP, para-nitrophenol], the Km in series [6] (read-out: 2E1-pNP KM, substrate constant used for Cheng-Prusoff) amounted to 14 µM.
